Source: PMC3969656 (Pharmacognosy Magazine, 2014)

Key:
[1] = Stability of analytes in rat plasma QC samples and postpreparative stability; format: in vitro ADME; conditions: for Stability in rat plasma, recovered percentage: QC samples (0.1, 0.5, and 5.0 μg/mL); for Postpreparative stability: prepared samples, 24 h storage at 4°C
Procedure, shortened: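 Drug-free rat plasma was spiked to give QC samples at 0.1, 0.5 and 5.0 μg/mL. Samples were stored at room temperature or -20°C. For postpreparative stability, extracted samples were held at 4°C. Samples were extracted with acetonitrile plus isoliquiritin IS and quantified by C18 water/acetonitrile gradient HPLC-UV at 330 nm. Results are given as percent recovered.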

[2] = ref Park et al., 21, cited from earlier work
[3] = 12 h storage at room temperature

For `CC1(C)Oc2cc3oc(=O)ccc3cc2C[C@@H]1O` [Decursinol, decursinol], the “Stability in rat plasma, recovered percentage” value ([1]; 4-weeks storage at -20°C) was 100.9 ± 5.9%, the “Stability in rat plasma, recovered percentage” value [1, 3] was 89.9 ± 10.6% and the Postpreparative stability [1] was 97.8 ± 5.4%.
In the case of `CC(C)(O[C@@H]1O[C@H](CO)[C@@H](O)[C@H](O)[C@H]1O)[C@H]1Cc2cc3ccc(=O)oc3cc2O1` [Nodakenin, nodakenin], the “Stability in rat plasma, recovered percentage” value ([1]; 4-weeks storage at -20°C) is reported as 99.0 ± 4.4%, the “Stability in rat plasma, recovered percentage” value [1, 3] is reported as 97.8 ± 7.1% and the Postpreparative stability [1] is reported as 100.5 ± 6.1%.
For `CC(C)=CC(=O)O[C@H]1Cc2cc3ccc(=O)oc3cc2OC1(C)C` [decursin], the “Plasma level after intravenous administration” value ([2]; intravenous administration of decursin) is listed as “rapidly decreased” and the Hepatic first-pass metabolism [2] is listed as “extensive hepatic first-pass metabolism”.
